Measured values published in the RNAGym collection of RNA variant scans (doi:10.1101/gad.245936.114).
This sample holds only a part of the variants without activity.

B1: tRNA (parent)
chain: CUCUCGGUAGCCAAGUUGGUUUAAGGCGCAAGACUUUAAUUUAUCACUACGAAAUCUUGAGAUCGGGCGUUCGACUCGCCCCCGGGAGAUUUUUUCCUCGAGCAA

Variants of: B1
Test: nonsense suppression (GFP-seq) (ratio to wild type); higher = more function; SUP4oc tRNA, yeast GFP reporter sort-seq
In short: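 Yeast were grown in raffinose/galactose medium with 80 mg/L adenine, each strain bearing a genome-integrated ochre-suppressor tRNA variant from a ~3% random-mutation library, a galactose-driven GFP ochre reporter, and RFP. After sorting into GFP/RFP bins, every bin was sequenced on an Illumina platform at phred ≥30. The GFPSEQ value, a measure of nonsense suppression, is the weighted bin median GFP/RFP relative to the unmutated parent tRNA, using each variant's estimated cell share per bin as the weight. Only variants with ≥100 reads and ≥30 cells were included.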

Row | Variant | nonsense suppression
1 | GUCUCGGUAGCCAAGUUGGGUUUAGGAGCAAGACUUUAAUUUAUCACUACGAAAUCUUGAGAUCGGGCGUUCGACACGCCCCCGGGAUAUUUUUUCCUCGAGCAA | ≤ 0.026
2 | CGCUCGGUAGCCAAGGUGGUUGUAGGCGCAAGACUUUAAUUUAUCACUACGAAAUCUUGAGAUCGGGCGUUCGACUCGCCCCCGGGAGAUUUUUUCCUCGAGCAA | ≤ 0.026
3 | CUCUCGGUAGCCAAGGUGGUUUAAGGCGUAAGACUUUAAUUUAUCACUACGAAAUCUUGAGAUCGGGCGUUCGACUCGCCCCCGGGAGAUUUUUUCCUCGAGCAA | 1.11
4 | CUCUCGGUAGCCACGUUGGUUUAAGGCGCAAGACUUUAAUUUAUCACUACGAAAUCUUGAGAGCGGGCGUUCGACUCGCCCCCGGGCGAUUUUUUCCUCGAGCAA | ≤ 0.026
5 | CUCUUGGUAGCCAAGUUGGUUUAAGGCGCAAGACUUUAAUUUAUCACUACGAAAUCUUGAGAUCGGGCGUUCGACUCGCCCCCGGGGGAUUUUUUCCUCGAGCAA | 0.0561
6 | CCCUCGGUAGCGAAGUUGGUUUACGGCGCAAGACUUUAAUUUAUCACUACGAAAUCUUGAGUUCGGGCGUUCGACUCGACCCCGGGAGAUUUUUUCCUCGAGCAA | ≤ 0.026
7 | CUCUCGGUAGCCAAGUUGGUUUAAGGCGCAAGACUUUAAUUUAUCACUACGAAAUCUUGAGAUCGGGCGUUCGACUCGCCCCCCCGAGAUUUUUUCCUCGAGCAA | 0.0289
8 | CUCUCGGUGGCCAAGUUGGUUUAAGGCGCAAGACUUUAAUUUAUCACUACGAAAUCUUGACAUCGGGCGUUCGACUCGCCCCCGGGAGAUUUUUUCCUCGAGCAA | 1.06
9 | CUCUCGGUAGCCAAGUUGGUGUAAGGCGCAAGUCUUUAAUUUAUCACUACGAAAUCCAGAGAUCGGGCGUUCGACUCGCCCCCGGGAGGUUUUUUCCUCGAGCAA | ≤ 0.026
10 | CUCUCGGUAACCAAGUUGGUUUAAGGCGCAAGACUUUAAUUUAUCACUACGAAAUCUUGAGAUGGGGCGUUCGACUCGCCCCCGGGAGAUUUUUUCCUCGAGCAA | ≤ 0.026
11 | CUCUCGGUGGCCAAGUUGGUUUAAGGCGCGAGACUUUAAUUUAUCACUACGAAAUCUUGAAAUCGGGCGUUCGACUCGCCCCCGGGAGAUUUUUUCCUCGAGCAA | 0.291
12 | CUCUCGGUAGCUAAGUUGGUUUAAGGCGCAAGACUUUAAUUUAUCACUACGAAAUCUUGAGAUCGGGCGUUCGACUCACCCCCGGGAGAUUUUUUCCUCGAGCAA | 0.0268
13 | CUCUCGGUAGCCAAGUCGGUUUAAGGCGCAAGACUUUAAUUUAUCACUACGAAUUCUUGAGAUCGGGCGUUCGACUCGCCCCCGGGAGAUUUUUUCCUCGAGCAA | 0.788
14 | CUCUCGGUAGCCAAGCUGGUUCAAGGCGCAAGACUUUAAUUUAUCACUACGAAAUCUUGACAUCGGGCGUUCGACUCGCCCCCGGGAGAUUUUUUCCUCGAGCAA | 0.207
15 | CUCUCGGUAGCCAAGUUGGUUUAAGGCGCAAGACUUUAAUUUAUCACUACGAAAUCUUUAGAUCGGGCGUUCGACUCGCCCCCGGGAGGUUUUUUCCUCGAGCAA | ≤ 0.026
16 | CUCUCGGUAGCCAAGUUGGUUUAAGGCGCAAGACUUUAAUUUAUCACUACGAAAUCUUGAGAUCAGGCGUUCGACUCCCCCCCGGGAGAUUUUUUCCUCGAGCAA | ≤ 0.026
17 | CUCUCGGUAGCCAAGGUGGUUUAAGGCGCAAGACUUUAAUUUAUCACUACGAAAUCUUGAGAUCGGGCGUUCGACUCGCCCGCGGGAGAUUUUUUCCUCGAGCAA | ≤ 0.026
18 | CUCUCGGUAGCUAAGUUGGUUUAAGGCGCAAGACUUUAAUUUAUCACUACGAAAUUUUGAGAUCGGGCGUUCGACUCGCCCCCGGGAGAUUUUUUCCUCGAGCAA | ≤ 0.026
19 | CUGUCGGUAGCCAAGUUGGUUUAAGGCGCGAGACUUUAAUUUAUCACUACGAAAUCUAGAGAUCGGGCGUUCGACUCGCCCCCGGGAGAUUUUUUCCUCGAGCAA | ≤ 0.026
20 | CUCUUGGUAGCCAAGUUGGUUUAAGGCGCAAGACUUUAAUUUAUCACUACGAAAUCUUGAAAUCGGGCGUUCGACUCGCCCCCGGGAGAUUUUUUCCUCGAGCAA | 0.0314
21 | CACUCGGUAGCCAAGUUGGUUUAAGGCGCAAGGCUUUAAUUUAUCACUACGAAAUCUUGAGAUCGGGCGUUCGACUCGCCCCCGGGAGAUUUUUUCCUCGAGCAA | ≤ 0.026
22 | CUCUCGGUAGCCAGGUAGGUUUAAGGCGCAAGACUUUAAUUUAUCACUACGAAAUCUUUAGAUCGGGCGUUCGACUCGCCCCCGGGAGAUUUUUUCCUCGAGCAA | ≤ 0.026
23 | CUCUCGGCAGCCAAGUUGGUUUAAGGCGCAAGACUUUAAUUUAUCACUACGAAGUCUUCAGGUCGGGCGUUCGACUCGCCCCCAGGAGAUUUUUUCCUCGAGCAA | ≤ 0.026
24 | CACUCGGUAGCCAAGUUGGUUUAAGGCGCACGACUUUAAUUUAUCACUACGAAAUCUUGAGCUCGGGCGUUCGACUCUCCCCCGGGUGAUUUUUUCCUCGAGCAA | ≤ 0.026
25 | CUCUCGGUAGCCCAGUUGGUUUAAGGCGCAAGACGUUAAUUUAUCACUACGAAAUCCUGAGAUCGGGCGUUCGACUCGCCCCCGGGAGAUUUUUUCCUCGAGCAA | ≤ 0.026
26 | CUCUCGGUAGCCAAGUUGGUUUAAGGCGCAGGACUUUAAUUUAUCACUACGAAUUCUUGAGAUCGGGCGUUCGACUCGCCCCCGGGAGAUUUUUUCCUCGAGCAA | 0.627
27 | CUUUCGGUAGCCAAGUUGGUUUAAGGCGCAAGACUUUAAUUUAUCACUACGAAAUCUUGAGAUCGGGCGUUCGACUCCCCCCCGGGAGUUUUUUUCCUCGAGCAA | ≤ 0.026
